The subject of the data set is human monocyte-derived macrophages. Briefly: Fluorophore uptake, fluorescence microscopy of macrophages. Type of data set: cell-based. To be noted: 30 μM, 3 h, 37 °C, fluorescence microscopy (λex 492 nm, λem 518 nm). An outline of the steps: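 Human monocyte-derived macrophages were incubated for 3 h with 30 μM free fluorophore or fluorophore-labelled oligopeptide, with DMSO alone as negative control. Cells were then imaged by fluorescence microscopy in the green channel (λex = 492 nm, λem = 518 nm) and in light field to find where the fluorophore sat.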

In the case of `O=C(O)c1ccc2c(c1)C(=O)OC21c2ccc(O)cc2Oc2cc(O)ccc21` [5-FAM, 5-carboxy-fluorescein], the “uptake into cells (fluorophore localization)” value is “not able to penetrate the cell membrane”.
